Laboratory results from ChEMBL document CHEMBL1122744, “2-Chloroethyl (methylsulfonyl)methanesulfonate and related (methylsulfonyl)methanesulfonates. Antineoplastic activity in vivo” (J Med Chem, 1984).

Assays:
[1] = Ratio of number of 30-day survivors to the total treated mice at dose 50 mg/kg in exp1; 4/6; format: functional
Mus musculus [2] = assay: Median survival time of the treated control groups, in which there are no 30-day survivors at dose 50 mg/kg in exp6; format: functional
Mus musculus [3] = assay: Change in weight by day 5, obtained by subtracting treated groups of animals minus control groups of animals at dose 50 mg/kg in exp5; format: functional
Summary of the method: (§1)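 Mice were inoculated ip with 10^6 P388 leukemia cells on day 0 and weighed 19–22 g that day. Compound was given ip once daily on days 1–5, within about 5 min of preparing the solution or suspension, to groups of six (occasionally five). Thirty inoculated untreated mice served as controls. The value is the average weight change of treated mice minus that of controls on day 5.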

Mus musculus [4] = assay: Median survival time of the untreated control groups, in which there are no 30-day survivors at dose 15 mg/kg in exp3; format: functional
Mus musculus [5] = assay: Mortality by day 5 expressed as number of mice died to the total treated at dose 150 mg/kg in exp2; 5/5; format: ADME, organism-based; parameters: dose 150 mg/kg; conditions: in vivo
[6] = Ratio of median survival times for non-survivors at dose 22 mg/kg in exp3; format: functional
Summary of the method: (§2)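 Mice were inoculated ip with 10^6 P388 leukemia cells on day 0. Groups of six (occasionally five) were dosed ip qd on days 1–5 with fresh suspensions; 30 mice served as untreated controls. Deaths were recorded daily up to day 60. T/C% compares the median survival of treated non-survivors (<60 days) with the control median. Medians used grouped data when there were no 30-day survivors, otherwise ungrouped data. t = toxic.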

[7] = Ratio of median survival times for non-survivors at dose 33 mg/kg in exp7; format: functional
Mus musculus [8] = assay: Median survival time of the treated control groups, in which there are no 30-day survivors at dose 100 mg/kg in exp1; format: functional
Mus musculus [9] = assay: Median survival time of the untreated control groups, in which there are no 30-day survivors at dose 200 mg/kg in exp8; format: functional
Mus musculus [10] = assay: Median survival time of the untreated control groups, in which there are no 30-day survivors at dose 22 mg/kg in exp3; format: functional
Mus musculus [11] = assay: Change in weight by day 5, obtained by subtracting treated groups of animals minus control groups of animals at dose 50 mg/kg in exp4.; format: functional; summary of the method: as §1
[12] = Ratio of median survival times for non-survivors at dose 200 mg/kg in exp1; t= toxic; format: ADME, organism-based; parameters: dose 200 mg/kg; conditions: in vivo; summary of the method: as §2
[13] = Number of 30-day survivors at dose 50 mg/kg in exp7*-one death on 6th day, one death on 27th day & four 30 day survivors; 4/6
Mus musculus [14] = assay: Change in weight by day 5, obtained by subtracting treated groups of animals minus control groups of animals at dose 100 mg/kg in exp8; format: functional; summary of the method: as §1
Mus musculus [15] = assay: Mortality by day 5 expressed as number of mice died to the total treated at dose 100 mg/kg in exp8*-Mortality was 3/6 by day 6; 2/6; format: ADME, organism-based; parameters: dose 100 mg/kg; conditions: in vivo
Mus musculus [16] = assay: Median survival time of the treated control groups, in which there are no 30-day survivors at dose 33 mg/kg in exp2; format: functional
Mus musculus [17] = assay: Median survival time of the untreated control groups, in which there are no 30-day survivors at dose 200 mg/kg in exp1; format: functional
Mus musculus [18] = assay: Mortality by day 5 expressed as number of mice died to the total treated at dose 50 mg/kg in exp5; 0/6; format: ADME, organism-based; parameters: dose 50 mg/kg; conditions: in vivo
Mus musculus [19] = assay: Mortality by day 5 expressed as number of mice died to the total treated at dose 33 mg/kg in exp2; 0/5; format: ADME, organism-based; parameters: dose 33 mg/kg; conditions: in vivo
Mus musculus [20] = assay: Change in weight by day 5, obtained by subtracting treated groups of animals minus control groups of animals at dose 33 mg/kg in exp7; format: functional; summary of the method: as §1
Mus musculus [21] = assay: Median survival time of the untreated control groups, in which there are no 30-day survivors at dose 33 mg/kg in exp5; format: functional
[22] = Ratio of median survival times for non-survivors at dose 75 mg/kg in exp2; format: functional
Mus musculus [23] = assay: Mortality by day 5 expressed as number of mice died to the total treated at dose 22 mg/kg in exp7; 0/6; format: ADME, organism-based; parameters: dose 22 mg/kg; conditions: in vivo
Mus musculus [24] = assay: Change in weight by day 5, obtained by subtracting treated groups of animals minus control groups of animals at dose 50 mg/kg in exp8; format: functional; summary of the method: as §1
[25] = Ratio of number of 60-day survivors to the total treated mice at dose 33 mg/kg in exp4; 0/6; format: functional
Mus musculus [26] = assay: Change in weight by day 5, obtained by subtracting treated groups of animals minus control groups of animals at dose 33 mg/kg in exp6; format: functional; summary of the method: as §1
Mus musculus [27] = assay: Mortality by day 5 expressed as number of mice died to the total treated at dose 22 mg/kg in exp6; 0/6; format: ADME, organism-based; parameters: dose 22 mg/kg; conditions: in vivo
[28] = Ratio of median survival times for non-survivors at dose 100 mg/kg in exp1; format: functional; parameters: unit: %; summary of the method: as §2
Mus musculus [29] = assay: Change in weight by day 5, obtained by subtracting treated groups of animals minus control groups of animals at dose 100 mg/kg in exp2.; format: functional; summary of the method: as §1
Mus musculus [30] = assay: Mortality by day 5 expressed as number of mice died to the total treated at dose 33 mg/kg in exp4; 0/6; format: ADME, organism-based; parameters: dose 33 mg/kg; conditions: in vivo
Mus musculus [31] = assay: Median survival time of the treated control groups, in which there are no 30-day survivors at dose 50 mg/kg in exp2; format: functional
Mus musculus [32] = assay: Mortality by day 5 expressed as number of mice died to the total treated at dose 50 mg/kg in exp2; 0/5; format: ADME, organism-based; parameters: dose 50 mg/kg; conditions: in vivo
Mus musculus [33] = assay: Median survival time of the untreated control groups, in which there are no 30-day survivors at dose 50 mg/kg in exp7; format: functional
[34] = Ratio of number of 60-day survivors to the total treated mice at dose 50 mg/kg in exp6; […]; format: functional
[35] = Ratio of median survival times for non-survivors at dose 33 mg/kg in exp6; format: functional
Mus musculus [36] = assay: Change in weight by day 5, obtained by subtracting treated groups of animals minus control groups of animals at dose 33 mg/kg in exp5; format: functional; summary of the method: as §1
Mus musculus [37] = assay: Change in weight by day 5, obtained by subtracting treated groups of animals minus control groups of animals at dose 50 mg/kg in exp1.; format: functional; summary of the method: as §1
Mus musculus [38] = assay: Median survival time of the treated control groups, in which there are no 30-day survivors at dose 22 mg/kg in exp3; format: functional
[39] = Ratio of median survival times for non-survivors at dose 50 mg/kg in exp1; format: functional; parameters: unit: %; summary of the method: as §2
Mus musculus [40] = assay: Median survival time of the untreated control groups, in which there are no 30-day survivors at dose 50 mg/kg in exp8; format: functional
[41] = Ratio of median survival times for non-survivors at dose 100 mg/kg in exp2; format: functional; summary of the method: as §2
Mus musculus [42] = assay: Change in weight by day 5, obtained by subtracting treated groups of animals minus control groups of animals at dose 15 mg/kg in exp3.; format: functional; summary of the method: as §1
Mus musculus [43] = assay: Median survival time of the treated control groups, in which there are no 30-day survivors at dose 50 mg/kg in exp1; format: functional
Mus musculus [44] = assay: Median survival time of the untreated control groups, in which there are no 30-day survivors at dose 100 mg/kg in exp1; format: functional

In the case of CS(=O)(=O)CS(=O)(=O)OCCCl, the Ratio [1] is reported as 4, the Median survival time (Mus musculus [2]) is reported as 43.5 and the Change in weight (Mus musculus [3]) is reported as -2.2. The Median survival time (Mus musculus [4]) was 11.1, the Mortality (Mus musculus [5]) was 5 and the Ratio [6] was 166. For the same compound, the Ratio [7] was 179, the Median survival time (Mus musculus [8]) was 17 and the Median survival time (Mus musculus [9]) was 11. The Median survival time (Mus musculus [10]) was 11.1, the Change in weight (Mus musculus [11]) was -3 and the Ratio [12] was “Toxic”. The 30-day survivors [13] was 4, the Change in weight (Mus musculus [14]) was -6 and the Mortality (Mus musculus [15]) was 2. The Median survival time (Mus musculus [16]) was 23.5, the Median survival time (Mus musculus [17]) was 11.2 days and the Mortality (Mus musculus [18]) was 0. It also gave a Mortality (Mus musculus [19]) of 0, a Change in weight (Mus musculus [20]) of -2.4 and a Median survival time (Mus musculus [21]) of 12. It also gave a Ratio [22] of 156, a Mortality (Mus musculus [23]) of 0 and a Change in weight (Mus musculus [24]) of -1.6. The Ratio [25] was 0, the Change in weight (Mus musculus [26]) was -2.1 and the Mortality (Mus musculus [27]) was 0. The Ratio [28] was 151, the Change in weight (Mus musculus [29]) was -4.1 and the Mortality (Mus musculus [30]) was 0. The Median survival time (Mus musculus [31]) was 27, the Mortality (Mus musculus [32]) was 0 and the Median survival time (Mus musculus [33]) was 13. The Ratio [34] was 2, the Ratio [35] was 179 and the Change in weight (Mus musculus [36]) was -1.5. The T-C (Mus musculus [37]) was -3.4 g, the Median survival time (Mus musculus [38]) was 18.5 and the Ratio [39] was 281. For the same compound, the Median survival time (Mus musculus [40]) was 11, the Ratio [41] was 200 and the Change in weight (Mus musculus [42]) was -0.9. The Median survival time (Mus musculus [43]) was 31.5 and the Median survival time (Mus musculus [44]) was 11.2.
